Laboratory results taken from ChEMBL document CHEMBL3603803, “Design and synthesis of dithiocarbamate linked β-carboline derivatives: DNA topoisomerase II inhibition with DNA binding and apoptosis inducing ability” (Bioorg Med Chem, 2015).

Legend:
Assay type in all cases: functional, cell-based
DU-145 = experiment: Cytotoxicity against human DU145 cells after 48 hrs by MTT assay; conditions: DU-145, 48 h
In short: (§1)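 Human cancer cell lines (A549 lung, MCF-7 breast, DU-145 prostate, HeLa cervical) exposed to compounds for 48 h; 50% inhibitory concentration derived, average of three individual experiments; doxorubicin reference agent.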

A549 = experiment: Cytotoxicity against human A549 cells after 48 hrs by MTT assay; conditions: A549, 48 h; in short: as §1
HeLa = experiment: Cytotoxicity against human HeLa cells after 48 hrs by MTT assay; in short: as §1
MCF7 = experiment: Cytotoxicity against human MCF7 cells after 48 hrs by MTT assay; conditions: MCF7, 48 h; in short: as §1

| SMILES | IC50 (DU-145) | IC50 (A549) | IC50 (HeLa) | IC50 (MCF7) |
| --- | --- | --- | --- | --- |
| Cn1c2ccccc2c2cc(CNC(=S)SCc3ccccc3)nc(-c3ccc(C(F)(F)F)cc3)c21 | 2.08 µM | 5.12 µM | 4.78 µM | 4.31 µM |
| FC(F)(F)c1ccc(-c2nc(CNC(=S)SCc3ccccc3)cc3c2[nH]c2ccccc23)cc1 | 5.88 µM | 9.33 µM | 3.98 µM | 12.3 µM |
| NCc1cc2c([nH]c3ccccc32)c(-c2ccc(C(F)(F)F)cc2)n1 | 9.12 µM | 15.8 µM | 15.8 µM | 12 µM |
| Cn1c2ccccc2c2cc(CNC(=S)SCc3ccccc3)nc(-c3ccc(F)cc3)c21 | 4.78 µM | 6.76 µM | 3.16 µM | 2.75 µM |
| COc1ccc(-c2nc(CN)cc3c2[nH]c2ccccc23)cc1 | 17.4 µM | 17.8 µM | 18.6 µM | 18.9 µM |
| COc1ccc(-c2nc(CNC(=S)SC)cc3c2[nH]c2ccccc23)cc1 | 1.14 µM | 7.94 µM | 7.78 µM | 8.51 µM |
| C=CCSC(=S)NCc1cc2c([nH]c3ccccc32)c(-c2ccc(OC)cc2)n1 | 46.7 µM | 51.4 µM | 59.1 µM | 38.8 µM |
| COc1cc(-c2nc(CNC(=S)SCc3ccccc3)cc3c2[nH]c2ccccc23)cc(OC)c1OC | 17.3 µM | 27.5 µM | 14.5 µM | 25.8 µM |
| COc1cc(-c2nc(CN)cc3c4ccccc4n(C)c23)cc(OC)c1OC | 14.8 µM | 18.2 µM | 19.9 µM | 15.1 µM |
| Cn1c2ccccc2c2cc(CN)nc(-c3ccc(C(F)(F)F)cc3)c21 | 7.76 µM | 19.2 µM | 15.1 µM | 11.7 µM |
| Fc1ccc(-c2nc(CNC(=S)SCc3ccccc3)cc3c2[nH]c2ccccc23)cc1 | 3.71 µM | 39.8 µM | 3.81 µM | 7.41 µM |
| CSC(=S)NCc1cc2c([nH]c3ccccc32)c(-c2ccc(C(F)(F)F)cc2)n1 | 9.54 µM | 16.9 µM | 12.6 µM | 15.8 µM |
| COc1cc(-c2nc(CN)cc3c2[nH]c2ccccc23)cc(OC)c1OC | 18.3 µM | 15.1 µM | 21.7 µM | 18.6 µM |
| COc1cc(-c2nc(CNC(=S)SCc3ccccc3)cc3c4ccccc4n(C)c23)cc(OC)c1OC | 10.6 µM | 14.1 µM | 12.3 µM | 13.9 µM |
| COc1ccc(-c2nc(CN)cc3c4ccccc4n(C)c23)cc1 | 12.8 µM | 20.1 µM | 14.8 µM | 16.6 µM |
| COc1ccc(-c2nc(CNC(=S)SC)cc3c4ccccc4n(C)c23)cc1 | 1.41 µM | 5.12 µM | 2.57 µM | 1.51 µM |
| Cn1c2ccccc2c2cc(CN)nc(-c3ccc(F)cc3)c21 | 10 µM | 19.5 µM | 20.5 µM | 16.6 µM |
| COc1cc(-c2nc(CNC(=S)SC)cc3c4ccccc4n(C)c23)cc(OC)c1OC | 6.16 µM | 12.5 µM | 16.9 µM | 15.2 µM |
| C=CCSC(=S)NCc1cc2c([nH]c3ccccc32)c(-c2ccc(F)cc2)n1 | 3.98 µM | 16.7 µM | 4.46 µM | 6.6 µM |
| COc1ccc(-c2nc(CNC(=S)SCc3ccccc3)cc3c4ccccc4n(C)c23)cc1 | 6.91 µM | 9.12 µM | 13.8 µM | 3.36 µM |
| COc1cccc2c1C(=O)c1c(O)c3c(c(O)c1C2=O)C[C@@](O)(C(=O)CO)C[C@@H]3O[C@H]1C[C@H](N)[C@H](O)[C@H](C)O1 [DOXORUBICIN] | 1.38 µM | 1.58 µM | 2.63 µM | 0.96 µM |
| C=CCSC(=S)NCc1cc2c3ccccc3n(C)c2c(-c2ccc(F)cc2)n1 | 2.88 µM | 6.02 µM | 2.57 µM | 3.01 µM |
| C=CCSC(=S)NCc1cc2c([nH]c3ccccc32)c(-c2ccc(C(F)(F)F)cc2)n1 | 7.76 µM | 18.6 µM | 10.6 µM | 10.9 µM |
